Test results taken from ChEMBL document CHEMBL4513216, “Probing the Open Global Health Chemical Diversity Library for Multistage-Active Starting Points for Next-Generation Antimalarials” (ACS Infect Dis, 2020).

Test: Toxicity liver stage against HepG2, at 10uM
Assay type: cell-based
Design: test concentration 10 uM, cell line HepG2-A16-CD81EGFP
Settings: human, HepG2-A16-CD81EGFP cells; read-out: INHIBITION
Outline: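 Uninfected HepG2-A16-CD81EGFP cells, 3 × 10^3 per well, 1536-well, plated on prespotted compound at 10 μM final, parasite-free screening media added to match infected plates; puromycin 10 μM positive, DMSO 0.5% negative; run in parallel with 48 h PbLuc assay at 37 °C, 5% CO2; viability by CellTiter-Glo luminescence, normalized to controls.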

Compound | cytotoxicity at 10 µM
COc1ccc(CN2CCOC[C@H]2c2nc(-c3ccncc3)c[nH]2)cc1 | -0.588%
O=C(CN1C(=O)CCC1=O)N1CCC(S(=O)(=O)Cc2ccco2)CC1 | 3.79%
CCOCC(=O)NCC1Cn2nnc(-c3cccc(F)c3)c2CO1 (stereo not given) | -1.29%
O=C(NCC1CC1)C1=NOC2(CCN(Cc3ccsc3)C2)C1 (stereo not given) | 1.47%
Cn1cc(CN2CC[C@H]3OCC[C@@H](C(=O)Nc4cnccn4)[C@@H]3C2)cn1 | 4.12%
Cc1ccc(S(=O)(=O)NC2CNC(=O)C2)cc1C (stereo not given) | -21.1%
COc1ccc(C)cc1NC(=O)Nc1cnc(N2CCN(C)CC2)nc1 | 5.06%
O=C1CCSCC(C(=O)N2CCCC2)N1 (stereo not given) | -9.83%
O=C1CCSCC(C(=O)N2CCN(C3CCCCC3)CC2)N1 (stereo not given) | -18.7%
O=C(c1ccsc1)N1CCc2c(CNc3ncccn3)n[nH]c2C1 | -16.7%
CN(C)S(=O)(=O)N1CCCCCC1c1cc(-c2ccc(F)cc2)no1 (stereo not given) | 10.6%
CC(C)C(NC(=O)c1cnc(N2CCOCC2)nc1)c1cccs1 (stereo not given) | 9.71%
COCCN1CCN(c2nc(O)cc(Cc3ccccc3F)n2)CC1 | -4.52%
c1cc(-c2cnc(C3CCNCC3)cn2)n[nH]1 | -2.78%
Cc1cc(C)cc(-c2cccc(CC3(C(=O)O)CCOCC3)c2)c1 | -4.04%
Cc1noc(C)c1CN1CCCCC1c1nc(-c2ccccc2)no1 (stereo not given) | -44%
Cc1ccc(-c2nc(CC(=O)NCC3CCCN(C(C)C)C3)cs2)o1 (stereo not given) | -53.2%
NC(=O)CSCC(=O)NC1(c2cccc(Cl)c2)CC1 | -16.4%
N#CC1(NC(=O)COc2cc(Cl)cc(Cl)c2)CCSC1 (stereo not given) | 7.95%
O=C(Nc1cc(C(F)(F)F)c[nH]c1=O)C1CCCN1 (stereo not given) | -7.33%
COC(=O)CC1CCCCN1CC(=O)NCCc1ccc(F)cc1 (stereo not given) | -8.61%
COc1ccc(OCc2nc3cc4c(cc3c(=O)o2)OCCCO4)cc1 | 5.73%

Compound | cytotoxicity at 10 µM
CC(C)c1noc(CCCC(=O)N2CCN(C)CC2c2ccccc2)n1 (stereo not given) | -2.89%
Cc1ccnc(C(NC(=O)c2oc(C)nc2C)C2CC2)n1 (stereo not given) | -0.392%
Cc1nn(C)c(C)c1OCC(=O)NCc1cccc(C(=O)O)c1 | -3.83%
O=c1oc(-c2ccccc2)nn1CN1CCC(N2CCCCC2)CC1 | 6.64%
CCN(Cc1ccccc1)C(=O)CN1CCCCC1Cn1cncn1 (stereo not given) | 7.15%
Cc1ccc(C(=O)N(C)Cc2ccc(Br)o2)c(=O)[nH]1 | 8.6%
CC(CN1CCCC1=O)NC(=O)c1cc(Cl)c2c(c1)OCO2 (stereo not given) | -10.4%
CC(C)c1cnc(CN(C)C2CCN(CCS(C)(=O)=O)C2)o1 (stereo not given) | 0.528%
CCC1(CNC(=O)NC(c2nnc3n2CCC3)C(C)C)CCC1 (stereo not given) | 0.864%
Cc1cc(F)ccc1-n1cc(O)c(C(N)=O)n1 | -9.55%
CCN(c1cccc(F)c1)S(=O)(=O)c1cc(C(=O)O)cc2c1CCC2 | 10.5%
CC(Cc1ccco1)NC(=O)CCn1cccn1 (stereo not given) | -6.19%
CC(CNC(=O)C1(c2ccc(F)cc2)CC1)CN1CCCC1=O (stereo not given) | -8.26%
Cc1cc(N2CCC(NC(=O)CCc3ccco3)CC2)nc(C)n1 | -14.3%
CC(CC#N)N(C)Cc1ccccc1Cl (stereo not given) | -8.67%
CC(C)OCCC(=O)Nc1cc(C(=O)N(C)C(C)C)ccc1Cl | -3.79%
CC(=O)N(Cc1ccc(NCc2cnn(C(C)(C)C)c2)cc1)C(C)C | -3.44%
CCc1cnccc1C(=O)NC1CCN(C(=O)C2CCCCC2)CC1 | 3.51%
Cc1cccc2c1C(=O)NC1(CCOCC1)N2 | -42.3%
COCC(=O)NC1(c2cccc(C(F)(F)F)c2)CCC1 | -50%
CCc1nnsc1C(=O)N(C)Cc1ccc(Br)o1 | -48.8%
FC(F)(F)c1cccc(C2(CNCc3ccncc3)CCOCC2)c1 | -6.98%

Compound | cytotoxicity at 10 µM
O=C(c1cccc(NCCO)c1)N1CCOCC1 | -11%
Cc1noc(Cl)c1CCC(=O)N1CCCCC1Cn1cccn1 (stereo not given) | -12.6%
Cc1noc([C@]23COC[C@H]2CN(C(=O)Cc2ccsc2)C3)n1 | -95.9%
CCOCC(=O)N1CCC2(CC1)CC(c1ccccc1)CO2 (stereo not given) | -113%
O=C(Cc1ccco1)N1C[C@H]2CCC[C@@]2(COCc2cccnc2)C1 | -115%
COCCNC(=O)[C@H]1CO[C@H]2CCN(Cc3cccs3)C[C@H]2C1 | -108%
O=C(CNCc1ccccc1Cn1cccn1)Nc1cnccn1 | 8.11%
Cc1cccc2sc(NC(=O)CN3CCCC4(CC3)CNC(=O)O4)nc12 (stereo not given) | -4.26%
Cc1cccc(CN2CCN(C(=O)N(C)C)[C@@H]3CS(=O)(=O)C[C@@H]32)n1 | 0.00559%
Cn1cc(CN(CC2(O)CCNC2)C2CCCCC2)cn1 (stereo not given) | 17.8%
CC(C)c1nc(CCN(C)c2nccc(N3CCCC(O)C3)n2)no1 (stereo not given) | -12%
Fc1ccc(CC2CCN(Cc3nccs3)CC2)cc1 | -2.87%
CCn1c(C2CCCNC2)nn(Cc2ccc(C(=O)NC)o2)c1=O (stereo not given) | 8.25%
Cc1nccn1-c1ccc(N2CCC(NC(C)CC(C)C)CC2)cc1 (stereo not given) | 1.71%
CN(CCCc1cnn(C)c1)C(=O)C1CCN(C(=O)C2CCC2)CC1 | -11.6%
COc1cccc2c1OCCCN(c1nc3c(c(=O)[nH]1)CCNCC3)C2 | -5.24%
C[C@@H]1CN(S(=O)(=O)N2CCCC2)CC[C@@]1(O)C1CCOCC1 | 4.49%
COc1ccc(-c2n[nH]cc2CN(C)CCC2CCOCC2)cc1F | -6.57%
O=C(Cn1nnc(-c2ccc(F)cc2)n1)N1CCOCC(O)C1 (stereo not given) | 10.9%
CC(C)=CCN1CCC2(CC1)CC(=O)N(Cc1cc(F)cc(F)c1)C2 | 0.308%
CCN(CC)S(=O)(=O)c1ccc(NC(=O)C(C)(C)C)cc1 | 9.22%
COCc1nc(CNC2CCSC2)no1 (stereo not given) | -1.37%

Compound | cytotoxicity at 10 µM
C=Cc1cccc(CN2CCCn3nc(CNS(C)(=O)=O)cc3C2)c1 | 3.15%
CC(=O)N[C@H]1CCN(c2nc(C)nc3c2c(C)nn3C)C1 | 4.61%
CC(C)CC(O)C1CCN(Cc2cnc(-c3cccs3)nc2)CC1 (stereo not given) | -3.18%
CN1CCc2[nH]cnc2C12CCN(Cc1ccc(S(C)(=O)=O)cc1)CC2 | -3.72%
CC(C)c1cc(C(=O)N2C[C@@H](C)[C@](O)(C3CC3)C2)[nH]n1 | 16.3%
CNc1cc(C)nc(N2C[C@@H](C(=O)O)[C@H](C3CC3)C2)n1 | -0.147%
CCNC(=O)CCN1CCC(c2cc(N3CCOCC3)nc(C)n2)CC1 | -10.8%
Cc1ccc2c(c1)c(CNC(=O)C1CC(=O)N(C3CCCC3)C1)nn2C (stereo not given) | -19.9%
Cc1cc(C)n(CC(=O)N(C)Cc2csc(-c3cccs3)n2)c(=O)n1 | 32.2%
COc1cccc(N2CCN(Cc3ccc(NC(C)=O)cc3)CC2=O)c1 | -15.4%
Cn1nc(C2CN(C(=O)c3cscn3)C2)c2nccnc21 | 2.21%
Cc1nccc(CN2CC[C@H](Oc3cccc(F)c3)[C@@](C)(O)C2)n1 | 2.84%
COc1c(C2CCCN2C(=O)c2cscn2)c(C)nn1C (stereo not given) | 5.77%
COCCc1noc(CN2CCCC2Cn2cccn2)n1 (stereo not given) | -0.206%
COc1ccc(-n2ccc(C(=O)NCCN3CCC(C)CC3)n2)cc1 | -6.48%
Cc1cc(C[S+]([O-])CC(=O)NCc2ccccc2)no1 (stereo not given) | -2.13%
Cc1nc(C)n(CC2CCCCN2Cc2nc3ccccc3o2)n1 (stereo not given) | -6.8%
Cc1cc(NC(=O)CN2CCCC2Cn2nc(C)nc2C)n(C)n1 (stereo not given) | -2.49%
CCCNC(=O)C(C)N1CCC(C(=O)Nc2cnn(CC)c2)CC1 (stereo not given) | -5.36%
c1sc(C2CCCCC2)nc1CN1CCn2c(nnc2C2CC2)C1 | -6.61%
CC(C)n1cc(CN2CCCN(C(=O)C(C)n3cccn3)CC2)cn1 (stereo not given) | -17.9%
Cc1nn(C)c(Cl)c1C1CCCN1C(=O)c1ccncc1 (stereo not given) | -11.2%

Compound | cytotoxicity at 10 µM
CN1CCN(c2cc(CNC(=O)c3ccc(Cl)o3)ccn2)CC1 | -9.69%
Cc1cnc(CNC(=O)N(CCCO)C2CCc3ccccc32)s1 (stereo not given) | -17.2%
CCCOc1cc(C)ccc1NC(=O)N(C)Cc1cnn(C)c1 | -11.1%
NC(=O)N1CCC(C(=O)NCc2nncn2-c2ccccc2)CC1 | -18.7%
Cc1nc(C)n(C2CCCN(C(=O)c3ncoc3C(C)C)C2)n1 (stereo not given) | -17%
COCCCC(=O)NS(=O)(=O)c1ccc2c(c1)OCCCO2 | -2.77%
Cc1nccn1C1CCCN(C(=O)c2ccc3c(c2)nnn3C)C1 (stereo not given) | -7.89%
Cc1nnc(NCc2cccnc2N(C)C)c(C#N)c1C | -4.94%
Cc1ncc2c(n1)CCN(Cc1nc3ccccc3o1)C2 | 1.66%
Cc1cnn(CC2CCCN2c2nn3cc(C)nc3s2)c1 (stereo not given) | -2.84%
Cc1ccc(OCCCNC(=O)NC(C)c2nncn2C)cc1 (stereo not given) | -3.83%
Fc1cnc(N2CCO[C@H]3[C@H](OCC4CCOCC4)CC[C@@H]32)nc1 | 10.7%
Cc1cc(-c2cnn(CCNC(=O)c3cccnc3)c2C2CC2)on1 | 0.565%
c1ccc(NCc2cn3c(n2)CN(Cc2cccnc2)CC3)nc1 | 1.52%
O=C(CCC1CCCC1)NCCn1nc(C2CCNC2)c2cccnc21 (stereo not given) | -2.83%
Cc1nc(N2CCOCC2)nc2c1CCN(Cc1nccn1C)CC2 | -125%
O=C(N1CCOCC1)[C@@]12CCO[C@@H]1CCN(C1CCOCC1)C2 | 5.83%
CC(C)N1CCO[C@H]2CN(C(=O)c3ccoc3)C[C@H]21 | -0.207%
CS(=O)(=O)N1CC[C@H]2OCC[C@@]2(C(=O)NCCc2ccccn2)C1 | -101%
CS(=O)(=O)NC[C@]12COC[C@H]1CN(Cc1ccc3c(c1)OCO3)C2 | -106%
CC(C)N(C)Cc1ncn2c1CN(S(=O)(=O)c1cccs1)CCC2 | 3.62%
O=C(c1ccccn1)N1Cc2nccn2CC(CN2CCOCC2)C1 (stereo not given) | 2.16%
